Active and inactive are the calls of the source.
Experiments:
[1] = test system: Hepacivirus hominis; experiment: Inhibition of HCV NS3 helicase overexpressed in Escherichia coli BL21(DE3) assessed as inhibition of DNA unwinding activity at 10 uM by FRET assay
[2] = test system: Hepacivirus hominis; experiment: Inhibition of HCV NS3 helicase ATP hydrolysis activity overexpressed in Escherichia coli BL21(DE3) assessed as inhibition of inorganic phosphate release by AM/MG-based colometric analysis in the presence of M13 ssDNA
[3] = test system: Severe acute respiratory syndrome-related coronavirus; experiment: Inhibition of SARS coronavirus nsP13 helicase activity expressed in Escherichia coli Rosetta assessed inhibition of DNA unwinding activity at 10 uM by FRET assay
Outline: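 FRET dsDNA-unwinding assay using fluorescein/TAMRA-labelled duplex. When nsP13 unwinds the duplex, fluorescein emission is unquenched. Compound was added to the unwinding reaction at 10 µM, and fluorescence was read at 535 nm.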

Measured: inhibition

C=C[C@]1(C)CC[C@@]2(C)C3=CCC[C@](C)(CO)[C@@H]3CC[C@@H]2C1
inactive: all assays above

O=C(O)[C@H]1O[C@@H](Oc2cc3oc(-c4ccc(O)cc4)cc(=O)c3c(O)c2O)[C@H](O)[C@@H](O)[C@@H]1O
inactive: all assays above

Cc1cc(=O)c2c(O)c3c(cc2o1)OC(C)(C)[C@@H](O[C@H]1O[C@@H](CO)[C@H](O)[C@@H](O)[C@@H]1O)C3
inactive: all assays above

COc1c2c(cc3oc(CO[C@@H]4O[C@H](CO)[C@@H](O)[C@H](O)[C@H]4O)cc(=O)c13)O[C@H](C(C)(C)O)C2
inactive: all assays above

COc1ccc([C@@H]2CC(=O)c3c(O)cc(O)cc3O2)cc1O[C@@H]1O[C@H](CO[C@@H]2O[C@@H](C)[C@H](O)[C@@H](O)[C@H]2O)[C@@H](O)[C@H](O)[C@H]1O
inactive: all assays above

COc1cc(/C=C/C(=O)CC(=O)/C=C/c2ccc(O)c(OC)c2)ccc1O
inactive: all assays above

CC1(C)CC[C@]2(C(=O)O)CC[C@]3(C)C(=CC[C@@H]4[C@@]5(C)CC[C@H](O)C(C)(C)[C@@H]5CC[C@]43C)[C@@H]2C1
inactive: all assays above

COc1c(O)cc2oc3cc(O)c(CC=C(C)C)c(O)c3c(=O)c2c1CC=C(C)C
inactive: all assays above

C[C@H]1C(=O)CC[C@@H]2[C@]1(C)CC[C@H]1[C@@]2(C)CC[C@@]2(C)[C@@H]3CC(C)(C)CC[C@]3(C)CC[C@]12C
inactive: all assays above

CC(C)=CCC[C@](C)(O[C@@H]1O[C@H](CO[C@@H]2O[C@H](CO)[C@@H](O)[C@H](O)[C@H]2O)[C@@H](O)[C@H](O)[C@H]1O)[C@H]1CC[C@]2(C)[C@@H]1[C@H](O)C[C@@H]1[C@@]3(C)CC[C@H](O[C@@H]4O[C@H](CO)[C@@H](O)[C@H](O)[C@H]4O[C@@H]4O[C@H](CO)[C@@H](O)[C@H](O)[C@H]4O)C(C)(C)[C@@H]3CC[C@]12C
inactive: all assays above

Cc1cc(=O)c2c(O)c3c(cc2o1)OC(C)(C)[C@@H](O)C3
inactive: all assays above

O=c1c(-c2ccc(O)cc2)coc2cc(O[C@@H]3O[C@H](CO)[C@@H](O)[C@H](O)[C@H]3O)ccc12
inactive: all assays above

C=C(C)C(C)CC[C@@H](C)[C@H]1CC[C@@]2(C)[C@@H]3CC[C@H]4C(C)(C)C(=O)CC[C@]4(C)C3=CC[C@]12C (stereo partly drawn)
inactive: all assays above

O=c1cc(-c2ccccc2)oc2cc(O)cc(O)c12
inactive: all assays above

C[C@H]1[C@@H](O)CC[C@@H]2[C@]1(C)CC[C@H]1[C@@]2(C)CC[C@@]2(C)[C@@H]3CC(C)(C)CC[C@]3(C)CC[C@]12C
inactive: all assays above

COc1ccc(/C=C/C(=O)O[C@H]2[C@@H]3C=CO[C@@H](O[C@@H]4O[C@H](CO)[C@@H](O)[C@H](O)[C@H]4O)[C@@H]3[C@@]3(CO)O[C@@H]23)cc1O
inactive: all assays above

C=C1CC[C@@H]2[C@](C)(CCC[C@]2(C)C(=O)O)[C@H]1CCc1ccoc1
inactive: all assays above

C/C=C(/C)C(=O)O[C@H]1Cc2c(cc3oc(CO)cc(=O)c3c2O)OC1(C)C
inactive: all assays above

CC(C)=CCOc1c2occc2cc2ccc(=O)oc12
inactive: all assays above

O=C(O)c1cc(O)c(O)c(O)c1
inactive: all assays above

C[C@H]1[C@H](C)CC[C@]2(C(=O)O)CC[C@]3(C)C(=CC[C@@H]4[C@@]5(C)CC[C@H](O)C(C)(C)[C@@H]5CC[C@]43C)[C@H]12
inactive: all assays above

CC1(C)CC[C@]2(C(=O)O)CC=C3[C@]4(C)CC[C@H]5C(C)(C)[C@@H](O)CC[C@]5(C)[C@H]4CC[C@@]3(C)[C@@H]2C1
inactive: all assays above

C=C(C)C(C)(C)CC[C@@H](C)[C@H]1CC[C@@]2(C)[C@@H]3CC[C@H]4C(C)(C)C(=O)CC[C@]4(C)C3=CC[C@]12C
inactive: all assays above

O=c1c(-c2ccc(O[C@@H]3O[C@H](CO)[C@@H](O)[C@H](O)[C@H]3O)cc2)coc2cc(O)cc(O)c12
inactive: all assays above

COc1ccc(C(=O)O[C@H]2[C@@H]3C=CO[C@@H](O[C@@H]4O[C@H](CO)[C@@H](O)[C@H](O)[C@H]4O)[C@@H]3[C@@]3(CO)O[C@@H]23)cc1O
inactive: all assays above

O=C1C[C@@H](c2ccc(O)cc2)Oc2cc(O)cc(O)c21
inactive: all assays above

O=c1c(O)c(-c2ccccc2)oc2cc(O)cc(O)c12
inactive: all assays above

COc1c(O)cc2oc3cc(O)c4c(c3c(=O)c2c1CC=C(C)C)OC(C)(C)CC4
inactive: all assays above

COc1ccc(-c2oc3c(CC=C(C)C)c(O)cc(O)c3c(=O)c2O)cc1
inactive: all assays above

C=C(C)[C@@H](C)CC[C@@H](C)[C@H]1CC[C@@]2(C)[C@@H]3CC[C@H]4C(C)(C)C(=O)CC[C@]4(C)C3=CC[C@]12C
inactive: all assays above

O=C(/C=C/c1ccc(O)cc1)c1ccc(O)cc1O
inactive: all assays above

C=CCc1cc(OC)c(O)c(OC)c1
inactive: all assays above

CCCCCCCCCCCCC/C=C1/C(=O)O[C@H](C)[C@@H]1O
inactive: all assays above

COc1ccc(C(=O)O[C@H]2[C@@H]3C=CO[C@@H](O[C@@H]4O[C@H](CO)[C@@H](O)[C@H](O)[C@H]4O)[C@@H]3[C@@]3(CO)O[C@@H]23)cc1OC
inactive: all assays above

C=C(C)[C@@H]1CC[C@]2(C(=O)O)CC[C@]3(C)[C@H](CC[C@@H]4[C@@]5(C)CC[C@H](O)C(C)(C)[C@@H]5CC[C@]43C)[C@@H]12
inactive: all assays above

O=C(/C=C/c1ccccc1)NCCCCNC(=O)Cc1ccc(O)cc1
inactive: all assays above

C[C@@H]1O[C@@H](O[C@H]2[C@H](Oc3cc(O)c4c(c3)O[C@H](c3ccc(O)cc3)CC4=O)O[C@H](CO)[C@@H](O)[C@@H]2O)[C@H](O)[C@H](O)[C@H]1O
inactive: all assays above

O=c1c(O[C@@H]2O[C@H](CO)[C@H](O)[C@H](O)[C@H]2O)c(-c2ccc(O)c(O)c2)oc2cc(O)cc(O)c12
inactive: all assays above

COc1c2c(cc3oc(C)cc(=O)c13)OC(C(C)(C)O)C2 (stereo not drawn)
inactive: all assays above

O=C(O[C@H]1[C@@H]2C=CO[C@@H](O[C@@H]3O[C@H](CO)[C@@H](O)[C@H](O)[C@H]3O)[C@@H]2[C@@]2(CO)O[C@@H]12)c1ccc(O)c(O)c1
inactive: all assays above

O=c1c(O)c(-c2ccc(O)cc2)oc2cc(O)cc(O)c12
inactive: all assays above

CC(C)=CCc1c(O)cc2oc3cc(O)c(O)c(CC=C(C)C)c3c(=O)c2c1O
inactive: all assays above

COc1ccc(-c2cc(=O)c3c(O)cc(O[C@H]4O[C@@H](CO)[C@H](O)[C@@H](O)[C@@H]4O)cc3o2)cc1O
inactive: all assays above

O=c1cc(-c2ccccc2)oc2cc(O)c(O)c(O)c12
inactive: all assays above

O=C(/C=C/c1ccccc1)NCCCCNC(=O)c1ccccc1
inactive: all assays above

CC[C@H](/C=C/[C@@H](C)[C@H]1CC[C@H]2[C@@H]3CC=C4C[C@@H](O)CC[C@]4(C)[C@H]3CC[C@]12C)C(C)C
inactive: all assays above
